Data set [1] is described as follows: Cytotoxicity against cell line COR/L23P determined by MTT test. The format is functional. The conditions noted are these: Homo sapiens. Put shortly: (§1)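 MTT assay after 72 h exposure, in duplicate. Human lung carcinoma COR L23/P and its adriamycin-selected MRP-mediated subline COR L23/R seeded at 5×10^3 per 200 µL. K562 leukemia cells and K562 transduced with human MDR1 (not drug-selected) seeded at 3×10^4 per 200 µL. MTT 3 h, read at 540 nm. Mean ± SE of three experiments.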

The species named for data set [2] is Homo sapiens. Kind of data set: Cytotoxicity against cell line mS/0.5 and pgp determined by MTT test. The class given is functional.
Data set [3] is described as follows: Cytotoxicity against cell line 2SC/20 determined by MTT test. The conditions noted are these: Mesocricetus auratus.
Data set [4] can be described thus: Cytotoxicity against cell line McA RH 7777 determined by MTT test. The format is functional. The settings on record: Rattus norvegicus, McA-RH7777.
In data set [5] the test system is K562. Kind of data set: Cytotoxicity against cell line K562 determined by MTT test. The format is functional, cell-based. The settings on record: Homo sapiens. Put shortly: (§2)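 MTT assay after 72 h exposure, in duplicate. Human lung carcinoma COR L23/P and its adriamycin-selected MRP-mediated subline COR L23/R seeded at 5×10^3 per 200 µL. K562 leukemia cells and K562 transduced with human MDR1 (not drug-selected) seeded at 3×10^4 per 200 µL. Non-fibroblast lines grown in RPMI-1640 with 5% FBS. MTT 3 h, read at 540 nm. Mean ± SE of three experiments.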

Data set [6] can be described thus: Index of sensitisation (IS)in presence of VBL and 2SC/2O. The format is functional. The gist of the method: (§3)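 HET-SR-2SC-LNM or 2SC/20 cells exposed for 72 h to a vinblastine or adriamycin dose series, alone or with modulator at 5 µM. IC50 by MTT (540 nm). IS is the mean IC50 with the drug alone divided by the mean IC50 with drug plus modulator. Four repeats.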

A short description of data set [7]: Cytotoxicity against cell line HET-SR-2SC-LNM determined by MTT test. The settings on record: Mesocricetus auratus.
A short description of data set [8]: Cytotoxicity against cell line McA RH 7777/0.4 and Pgp determined by MTT test. The settings on record: Rattus norvegicus, McA-RH7777. The format is functional.
The species named for data set [9] is Homo sapiens. Kind of data set: Cytotoxicity against cell line mS determined by MTT test. The format is functional.
Data set [10] is described as follows: Index of sensitisation (IS)in presence of ADM and 2SC/2O. The class given is functional. The gist of the method:
as §3

A short description of data set [11]: Cytotoxicity against cell line […] and MRP determined by MTT test. The format is functional. The conditions noted are these: Homo sapiens. Put shortly: as §1
The subject of data set [12] is K562. Kind of data set: Cytotoxicity against cell line K562i/S9 and pgp determined by MTT test. The format is functional, cell-based. The conditions noted are these: Homo sapiens. Put shortly:
as §2

Data set [13] is described as follows: Index of sensitisation (IS)in presence of ADM and HET-SR-2SC-LNM. The class given is functional. The gist of the method:
as §3

Data set [14] can be described thus: Index of sensitisation (IS)in presence of VBL and HET-SR-2SC-LNM. The format is functional. The gist of the method: as §3
A short description of data set [15]: Inhibitory concentration against the growth of 2SC/20 cell line after 72 hr of drug exposure by MTT test. The conditions noted are these: Mesocricetus auratus.
Data set [16] is described as follows: Inhibitory concentration against the growth of HET-SR-2SC-LNM cell line after 72 hr of drug exposure by MTT test. The conditions noted are these: Mesocricetus auratus.
Data set [17] in a line: Cytotoxicity against HET-SR-2SC-LNM cell line of hamster determined by MTT test. The conditions noted are these: Mesocricetus auratus.
A short description of data set [18]: Partition coefficient (logP). The settings on record: octanol/water. The class given is physicochemical.
Data set [19] in a line: Cytotoxicity against cell line 2SC/20 of hamster determined by MTT test. The conditions noted are these: Mesocricetus auratus.
Data set [20] can be described thus: Inhibitory concentration against the growth of 2SC/20 cell line after 72 hr of drug exposure by MTT test. The format is functional, Cricetulus griseus. Put shortly: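 Syrian hamster embryo fibroblasts (parental line or its colchicine-selected Pgp-positive 2SC/20 subline), grown in DMEM with 5% FBS at 37 °C, 5% CO2; selective agent withdrawn 2 days before use. (3–4) × 10³ cells per well, treated 16 h after plating, exposed 72 h. MTT (2 mg/mL solution) added for 3 h, formazan dissolved in acidified DMSO, absorbance read at 540 nm.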

A short description of data set [21]: Inhibitory concentration against the growth of HET-SR-2SC-LNM cell line after 72 hr of drug exposure by MTT test. The format is functional, Cricetulus griseus.
Data set [22] is described as follows: Index of sensitisation (IS) calculated as mean IC50 for cells incubated with VBL and of HET-SR-2SC-LNM. The format is functional. The gist of the method:
as §3

Data set [23] can be described thus: Index of sensitisation (IS) calculated as mean IC50 for cells incubated with VBL and of 2SC/2O. The class given is functional. The gist of the method: as §3
A short description of data set [24]: Index of sensitisation (IS) calculated as mean IC50 for cells incubated with ADM and of HET-SR-2SC-LNM. The class given is functional. The gist of the method:
as §3

Data set [25] in a line: Index of sensitisation (IS) calculated as mean IC50 for cells incubated with ADM and of 2SC/2O. The class given is functional. Put shortly:
as §3

Data set [26] is described as follows: Intracellular uptake of drug in presence of 3H VBL and VRP in HET-SR-2SC-LNM cell line. The conditions noted are these: Mesocricetus auratus.
Data set [27] can be described thus: Intracellular uptake of drug in presence of ADM and in absence of VRP in 2SC/20 cell line. The conditions noted are these: Mesocricetus auratus.
Data set [28] is described as follows: Intracellular uptake of drug in presence of 3H VBL and VRP in 2SC/20 cell line. The settings on record: Mesocricetus auratus.
The nature of data set [29]: Intracellular uptake of drug in presence of 3H VBL and in absence of VRP in 2SC/20 cell line. The conditions noted are these: Mesocricetus auratus.
Data set [30] is described as follows: Intracellular uptake of drug in presence of ADM and VRP in 2SC/20 cell line. The settings on record: Mesocricetus auratus.
Data set [31] is described as follows: Intracellular uptake of drug in presence of ADM and VRP in HET-SR-2SC-LNM cell line. The settings on record: Mesocricetus auratus.
Data set [32] can be described thus: Intracellular uptake of drug in presence of ADM and absence of VRPin HET-SR-2SC-LNM cell line. The settings on record: Mesocricetus auratus.
Data set [33] is described as follows: Intracellular uptake of drug in presence of 3H VBL and absence of VRPin HET-SR-2SC-LNM cell line. The conditions noted are these: Mesocricetus auratus.
The nature of data set [34]: Cytotoxicity against cell line COR/L23R and MRP determined by MTT test. The format is functional. The settings on record: Homo sapiens, COR-L23/R. The gist of the method:
as §2

Data set [35] is described as follows: Cytotoxicity against cell line HET-SR-2SC-LNM of hamster determined by MTT test. The conditions noted are these: Mesocricetus auratus.

pIC50: −log10 of the molar value. Where a name gives a salt, the structure may show the parent alone.

As to `COc1ccc(CNCCN(C/C=C(\C)CC/C=C(\C)CC/C=C(\C)CC/C=C(\C)CC/C=C(\C)CC/C=C(\C)CC/C=C(\C)CC/C=C(\C)CCC=C(C)C)Cc2ccc(OC)c(OC)c2)cc1OC`, the negative logarithm of the IC50 (pIC50) in data set [1] was less than 3.70; in the data set filed under Homo sapiens [2] it was 4.35; in data set [3], 4.70; in data set [4], 4.19; in the data set on K562 [5], 3.60; in data set [7], 4.10. In addition, the pIC50 is 4.26 in data set [8], 4.07 in the data set listed under Homo sapiens [9], less than 3.70 in [11] and 3.60 in the data set with K562 [12]. In addition, the IS in data set [6] is 4; in data set [10], 6; in data set [13], 2; in data set [14], 1.
In the case of `CC[C@]1(O)C[C@@H]2CN(CCc3c([nH]c4ccccc34)[C@@](C(=O)OC)(c3cc4c(cc3OC)N(C)[C@H]3[C@@](O)(C(=O)OC)[C@H](OC(C)=O)[C@]5(CC)C=CCN6CC[C@]43[C@@H]65)C2)C1` [VINBLASTINE], the negative-log IC50 (pIC50) is 6.61 in data set [15] and 7.74 in data set [16].
In the case of `COc1cc2c(c(OC)c1OC)-c1ccc(OC)c(=O)cc1[C@@H](NC(C)=O)CC2` [COLCHICINE], the pIC50 was 6.30 in [15] and 7.60 in [16].
On to `COc1ccc(CNCCNCc2ccc(OC)c(OC)c2)cc1OC`, for which the results for the pIC50 in data set [17] and in data set [19] were 3.28 and 3.33, respectively. This compound also showed a logP in data set [18] of 3.78.
For the compound `COc1cccc2c1C(=O)c1c(O)c3c(c(O)c1C2=O)C[C@@](O)(C(=O)CO)C[C@@H]3O[C@H]1C[C@H](N)[C@H](O)[C@H](C)O1` [DOXORUBICIN], the pIC50 was 6.21 in [15] and 7.28 in data set [16].
For the compound BLEOMYCIN, the negative-log IC50 (pIC50) is 6.29 in data set [20] and 6.28 in data set [21].
As for `COc1ccc(CNCCN(C/C=C(\C)CC/C=C(\C)CCC=C(C)C)Cc2ccc(OC)c(OC)c2)cc1OC`, the IS is 6 in data set [22], 12 in data set [23], 2 in data set [24] and 12 in data set [25]. Also, the values for the pIC50 in [7] and in data set [19] were 4.46 and 4.89, respectively.
For the compound `COc1ccc(CCN(C)CCCC(C#N)(c2ccc(OC)c(OC)c2)C(C)C)cc1OC` (configuration not stated) [VERAPAMIL HYDROCHLORIDE], the drug uptake was found to be 29 pmol/mg protein in data set [26]; 132 pmol/30 min in [27]; 23 pmol/mg protein in data set [28]; 10 pmol/mg protein in data set [29]; 289 pmol/30 min in data set [30]; 310 pmol/30 min in [31]. Also, the drug uptake came out at 235 pmol/30 min in data set [32] and 22 pmol/mg protein in data set [33]. The pIC50 was 3.64 in the data set filed under Homo sapiens [2], 4.00 with K562 [5], 3.33 in data set [8] and 4.00 in the data set with K562 [12]. For the same compound, the IS is 11 in [6], 11 in [10], 2 in data set [13] and 4 in [14].
For the compound `COc1ccc(CNCCN(C/C=C(\C)CCC=C(C)C)Cc2ccc(OC)c(OC)c2)cc1OC.Cl`, the negative-log IC50 (pIC50) in data set [1] is 4.60; in the data set filed under Homo sapiens [2], 4.74; in data set [4], 4.26; in the data set with K562 [5], 3.90; in [34], 4.89; in data set [8], 4.70. For the same compound, the negative logarithm of the IC50 (pIC50) in the data set filed under Homo sapiens [9] is 4.40; in data set [35], 4.82; in data set [19], 5.00; with K562 [12], 3.90. Besides, the IS in data set [22] is on record as 8; in [23], 11; in data set [24] it was 2; in data set [25] it was 12. In data set [18], this compound showed a logP of 4.51.

The values above are taken from ChEMBL document CHEMBL1135662, “Effects of isoprenoid analogues of SDB-ethylenediamine on multidrug resistant tumor cells alone and in combination with chemotherapeutic drugs” (J Med Chem, 2002).
